Test results published in ChEMBL document CHEMBL1137127 (Bioorg Med Chem Lett, 2004).

How the values were obtained:
[1] = logD value was determined; type: physicochemical; conditions: octanol/water
[2] = target: Metabotropic glutamate receptor 5 (Rattus norvegicus, UniProt P31424); test: Displacement by compound of [3H]3-methoxy-5-(pyridin-2-ylethynyl)pyridine from rat cortical membranes; type: cell membranes, Membrane
How it was run: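 Native rat mGlu5 binding: rat cortical membranes, displacement of [³H]-3-methoxy-5-(pyridin-2-ylethynyl)pyridine by test compound; Ki derived.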

[3] = target: Metabotropic glutamate receptor 5 (Homo sapiens, UniProt P41594); test: In vitro potency against human recombinant mGlu5 receptor was determined by [Ca2+] flux assay using glutamate as agonist; type: functional
How it was run: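 Ltk cells stably expressing human recombinant mGlu5; automated assay of cytosolic Ca²⁺ changes by fura-2 fluorescence; IC50 from antagonist response. Mean with a spread value and n in parentheses.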

[4] = Bioavailability of compound was determined upon p.o. administration at 2 mg/kg in rat; type: ADME, organism-based; conditions: in vivo, po
How it was run: (§1)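 Rat pharmacokinetics with two dosing regimens. In one, iv at 2 mg/kg with po at 10 mg/kg. In the other, iv at 1 mg/kg with po at 2 mg/kg. Bioavailability, clearance, half-life and Cmax come from plasma after each route.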

[5] = Plasma clearance of compound upon p.o. administration at 2 mg/kg; type: ADME, organism-based; set-up: dose 2 mg/kg, route oral; conditions: rat, po, read-out: Clp; how it was run: as §1
[6] = Half-life of compound after i.v. administration; type: ADME, organism-based; conditions: rat, in vivo, iv; how it was run: as §1
[7] = Maximum plasma concentration of compound after p.o. administration; type: ADME, organism-based; set-up: route oral; conditions: rat, po; how it was run: as §1
[8] = Bioavailability of compound was determined upon i.v. administration at 1 mg/kg in rat; type: ADME, organism-based; conditions: in vivo, iv; how it was run: as §1
[9] = Plasma clearance of compound upon i.v. administration at 1 mg/kg; type: ADME, organism-based; set-up: dose 1 mg/kg, route intravenous; conditions: rat, iv, read-out: Clp; how it was run: as §1
[10] = Bioavailability in rat (dose 10 mg/kg p.o.); type: ADME, organism-based; conditions: in vivo, po; how it was run: as §1
[11] = Plasma clearance of compound upon i.v. administration at 2 mg/kg; type: ADME, organism-based; set-up: dose 2 mg/kg, route intravenous; conditions: rat, iv, read-out: Clp; how it was run: as §1
[12] = Plasma clearance of compound upon p.o. administration at 10 mg/kg; type: ADME, organism-based; set-up: dose 10 mg/kg, route oral; conditions: rat, po, read-out: Clp; how it was run: as §1
[13] = Bioavailability in rat (dose 2 mg/kg i.v.); type: ADME, organism-based; conditions: in vivo, iv; how it was run: as §1

Chain of Metabotropic glutamate receptor 5 (Rattus norvegicus, UniProt P31424) (P31424 whole entry): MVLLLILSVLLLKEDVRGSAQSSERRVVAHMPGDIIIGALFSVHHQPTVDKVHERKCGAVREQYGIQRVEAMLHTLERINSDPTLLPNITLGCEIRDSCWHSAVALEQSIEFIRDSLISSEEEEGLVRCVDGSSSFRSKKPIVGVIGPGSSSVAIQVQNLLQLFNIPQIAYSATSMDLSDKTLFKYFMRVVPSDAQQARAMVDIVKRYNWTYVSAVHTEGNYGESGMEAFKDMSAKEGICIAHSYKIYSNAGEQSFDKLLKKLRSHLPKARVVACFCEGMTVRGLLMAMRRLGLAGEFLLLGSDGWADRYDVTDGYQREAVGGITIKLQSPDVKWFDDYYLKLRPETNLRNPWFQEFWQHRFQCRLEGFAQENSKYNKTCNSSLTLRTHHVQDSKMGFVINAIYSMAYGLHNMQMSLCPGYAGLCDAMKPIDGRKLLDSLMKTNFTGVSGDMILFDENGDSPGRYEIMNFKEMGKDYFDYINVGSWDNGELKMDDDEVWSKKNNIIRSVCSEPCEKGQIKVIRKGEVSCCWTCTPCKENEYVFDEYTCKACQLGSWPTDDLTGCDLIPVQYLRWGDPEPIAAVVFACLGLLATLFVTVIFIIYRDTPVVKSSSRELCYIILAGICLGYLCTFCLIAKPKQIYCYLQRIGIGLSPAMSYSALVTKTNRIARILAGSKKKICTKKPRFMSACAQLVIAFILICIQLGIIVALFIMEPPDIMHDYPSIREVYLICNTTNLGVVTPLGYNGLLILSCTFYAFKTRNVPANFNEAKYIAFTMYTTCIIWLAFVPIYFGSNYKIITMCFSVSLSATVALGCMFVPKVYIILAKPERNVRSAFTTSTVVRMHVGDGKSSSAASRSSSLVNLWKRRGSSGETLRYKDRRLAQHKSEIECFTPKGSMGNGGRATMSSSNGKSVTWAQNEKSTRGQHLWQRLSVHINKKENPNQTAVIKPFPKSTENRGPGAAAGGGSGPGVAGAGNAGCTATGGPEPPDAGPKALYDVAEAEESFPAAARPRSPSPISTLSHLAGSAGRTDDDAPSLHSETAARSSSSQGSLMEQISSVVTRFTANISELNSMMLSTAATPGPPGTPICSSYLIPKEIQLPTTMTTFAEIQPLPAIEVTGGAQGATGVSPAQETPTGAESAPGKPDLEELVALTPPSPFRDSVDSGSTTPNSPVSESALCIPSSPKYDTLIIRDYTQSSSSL
Chain of Metabotropic glutamate receptor 5 (Homo sapiens, UniProt P41594) (P41594 whole entry): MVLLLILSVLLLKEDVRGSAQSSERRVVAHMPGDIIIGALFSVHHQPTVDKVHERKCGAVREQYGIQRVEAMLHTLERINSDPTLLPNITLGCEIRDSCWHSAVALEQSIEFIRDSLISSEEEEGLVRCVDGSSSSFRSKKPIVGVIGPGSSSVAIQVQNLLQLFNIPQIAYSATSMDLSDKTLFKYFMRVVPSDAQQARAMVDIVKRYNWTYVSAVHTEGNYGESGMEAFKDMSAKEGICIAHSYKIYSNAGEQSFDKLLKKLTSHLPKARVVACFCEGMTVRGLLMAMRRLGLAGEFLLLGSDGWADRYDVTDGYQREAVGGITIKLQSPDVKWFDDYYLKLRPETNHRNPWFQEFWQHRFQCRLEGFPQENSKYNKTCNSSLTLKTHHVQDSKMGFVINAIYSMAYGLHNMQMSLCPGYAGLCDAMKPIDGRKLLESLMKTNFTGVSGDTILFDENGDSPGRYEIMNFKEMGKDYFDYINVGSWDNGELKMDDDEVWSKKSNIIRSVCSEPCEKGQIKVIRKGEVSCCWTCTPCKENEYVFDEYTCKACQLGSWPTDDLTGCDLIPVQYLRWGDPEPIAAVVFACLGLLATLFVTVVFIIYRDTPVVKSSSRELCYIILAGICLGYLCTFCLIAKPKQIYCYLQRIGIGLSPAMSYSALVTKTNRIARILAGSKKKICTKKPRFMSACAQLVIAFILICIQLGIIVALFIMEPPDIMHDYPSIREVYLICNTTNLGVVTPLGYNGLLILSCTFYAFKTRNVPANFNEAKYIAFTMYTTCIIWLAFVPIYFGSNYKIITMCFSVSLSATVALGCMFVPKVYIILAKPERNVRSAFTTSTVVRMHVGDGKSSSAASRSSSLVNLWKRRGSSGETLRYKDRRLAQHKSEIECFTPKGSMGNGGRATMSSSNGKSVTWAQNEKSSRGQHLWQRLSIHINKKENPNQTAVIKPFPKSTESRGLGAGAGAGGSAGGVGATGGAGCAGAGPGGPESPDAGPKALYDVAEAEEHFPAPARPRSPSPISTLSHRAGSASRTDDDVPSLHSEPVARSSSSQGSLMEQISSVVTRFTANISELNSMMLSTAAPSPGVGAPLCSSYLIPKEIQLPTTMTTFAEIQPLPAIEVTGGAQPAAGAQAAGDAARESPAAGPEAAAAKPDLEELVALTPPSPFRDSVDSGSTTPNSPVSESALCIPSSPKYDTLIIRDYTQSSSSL

Row | logD [1] | Ki [2] [nM] | IC50 [3] [nM] | Structure (SMILES) | also measured
1 | 2.9 | 21 | 29 | Cc1nc(C#Cc2ccc(-c3ccncc3)nc2)cs1 | 
2 | 3.8 | 51 | 15 | Cc1nc(C#Cc2ccccc2C)cs1 | 
3 | 2.6 | 15 | 18 | Cc1nc(C#Cc2cncc(-c3ccncc3)c2)cs1 | 
4 | 3.9 |  |  | Cc1cccc(C#Cc2csc(C)n2)c1 | 
5 | 2.8 | 28 | 22 | Cc1nc(C#Cc2cncc(-c3ccccn3)c2)cs1 | 
6 |  | 145 | 423 | Cc1nc(C#Cc2ccccc2-c2ccccc2)cs1 | 
7 | 2.4 | 1 | 3 | Cc1nc(C#Cc2cncc(-c3cccnc3)c2)cs1 | bioavailability [4]: 26%; CL/F [5]: 29 mL/min/kg; half-life [6]: 1.6 h; Cmax [7]: 800 nM; bioavailability [8]: 26%; clearance [9]: 29 mL/min/kg
8 | 3.9 |  |  | Cc1nc(C#Cc2ccc(-c3ccccc3)nc2)cs1 | 
9 | 5 | 43 | 22 | Cc1nc(C#Cc2ccc(-c3ccccc3)cc2)cs1 | 
10 | 4.1 | 40 | 2 | Cc1nc(C#Cc2cncc(-c3ccccc3)c2)cs1 | 
11 | 3.9 | 638 | 845 | Cc1ccc(C#Cc2csc(C)n2)cc1 | 
12 |  |  |  | Cc1nc(C#Cc2cccnc2)cs1 | bioavailability [10]: 16%; clearance [11]: 28 mL/min/kg; CL/F [12]: 28 mL/min/kg; half-life [6]: 8.3 h; Cmax [7]: 2000 nM; bioavailability [13]: 16%
13 |  | 218 | 127 | Cc1nc(C#Cc2ccncc2)cs1 | 
14 | 3.7 | 16 | 4 | Cc1nc(C#Cc2ccc(-c3ccccn3)nc2)cs1 | 
15 | 4.1 |  |  | Cc1nc(C#Cc2cccc(-c3ccccc3)c2)cs1 | 
16 | 3.1 |  |  | Cc1nc(C#Cc2ccc(-c3cccnc3)nc2)cs1 | bioavailability [10]: 100%; clearance [11]: 15 mL/min/kg; CL/F [12]: 15 mL/min/kg; half-life [6]: 0.8 h; Cmax [7]: 6500 nM; bioavailability [13]: 100%
17 |  | 9 | 4 | Cc1nc(C#Cc2ccccc2)cs1 | 
18 |  | 54 |  | Cc1nc(C#Cc2ccccn2)cs1 | 
